We go through ten molecules from ChEMBL document CHEMBL1145762, “Antiplatelet activity of synthetic pyrrolo-benzylisoquinolines” (Bioorg Med Chem Lett, 2003).

Format in all cases: functional, organism-based
Assay [1] is filed under the species Homo sapiens. Briefly: Antiplatelet aggregation (thrombin-induced) activity at a concentration of 0.1 U. The method in brief:
(§1)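 Platelets preincubated with test compound, aspirin or DMSO (0.5%, control) at 37 °C for 3 min, then aggregation inducer added (arachidonic acid, collagen, PAF or thrombin). IC50 values given as means ± S.E. (n=3).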

Assay [2] is filed under the species Homo sapiens. In words: Inhibitory activity against arachidonic acid-induced platelet aggregation at a concentration of 100 uM was determined. Summed up: as §1
For assay [3], the species on record is Homo sapiens. In words: Antiplatelet aggregation (collagen-induced) activity at a concentration of 10 ug/mL. The method in brief:
as §1

For assay [4], the species on record is Homo sapiens. Briefly: Antiplatelet aggregation (platelet activating factor-induced) activity at a concentration of 2 ng/mL. The method in brief: as §1

In the case of `COc1cc2c(cc1OC)C1=C(c3ccc(Cl)cc3)C(=O)C(=O)N1CC2`, the IC50 in assay [1] is above 100 µM; in assay [2] it was 52.8 µM; in assay [3], 30 µM; in assay [4], 84.8 µM.

Turning to `COc1cc2c(cc1OC)C1=C(c3ccccc3Cl)C(=O)C(=O)N1CC2`, the IC50 was above 100 µM in assay [1], 78.3 µM in assay [2], 44.9 µM in assay [3] and above 100 µM in assay [4].

In the case of `COc1cc2c(cc1OC)C1=C(c3ccc(Br)cc3)C(=O)C(=O)N1CC2`, the IC50 in assay [1] was above 100 µM; in assay [2], 72.7 µM; in assay [3] it was 29.8 µM; in assay [4], above 100 µM.

Turning to `COc1cc2c(cc1OC)C1=C(c3ccccc3Br)C(=O)C(=O)N1CC2`, the IC50 was above 100 µM in assay [1], above 100 µM in assay [2], 39.8 µM in assay [3] and above 100 µM in assay [4].

Take `COc1cc2c(cc1OC)C1=C(c3cccc(Br)c3)C(=O)C(=O)N1CC2`: the IC50 in assay [1] was above 100 µM; in assay [2], 45.5 µM; in assay [3], 23.3 µM; in assay [4] it was above 100 µM.

Take `COc1cc2c(cc1OC)C1=C(c3cccc(Cl)c3)C(=O)C(=O)N1CC2`: the half-inhibitory concentration (IC50) in assay [1] is above 100 µM; in assay [2], 53.8 µM; in assay [3], 37.5 µM; in assay [4] it was above 100 µM.

Turning to `COc1cccc(C2=C3c4cc(OC)c(OC)cc4CCN3C(=O)C2=O)c1`, the IC50 is above 100 µM in assay [1], 21 µM in assay [2], 6.1 µM in assay [3] and above 100 µM in assay [4].

Turning to `COc1ccc(C2=C3c4cc(OC)c(OC)cc4CCN3C(=O)C2=O)cc1`, the 50% inhibitory concentration (IC50) amounted to 30.7 µM in assay [1], 15.2 µM in assay [2], 9.15 µM in assay [3] and 33.2 µM in assay [4].

Turning to `COc1cc2c(cc1OC)C1=C(c3ccccc3OC)C(=O)C(=O)N1CC2`, the IC50 in assay [1] was above 100 µM; in assay [2], 65.5 µM; in assay [3] it was 35.8 µM; in assay [4] it was above 100 µM.

Turning to `CC(=O)Oc1ccccc1C(=O)O` [ASPIRIN], the IC50 was above 100 µM in assay [1], 44.6 µM in assay [2], 22.4 µM in assay [3] and above 100 µM in assay [4].

The term IC50 denotes the point on the concentration scale where inhibition reaches its midpoint. Low values mean inhibition by little substance, high ones a need for much substance.
